Data as given in ChEMBL document CHEMBL3992517 (J Med Chem, 2017).
The source made the active and inactive calls. The rule behind the calls is not given here.

How the values were obtained:
[1] = test system: K562; experiment: Antiproliferative activity against human K562 cells after 48 hrs by Alamar blue dye based neubauer hemocytometer method; type: functional, cell-based; settings: K562, 48 h
How it was run: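 K562 human chronic myelogenous leukemia cells, mycoplasma-negative, grown at 37 °C in 5% CO2 in RPMI 1640 with 10% FBS, penicillin/streptomycin and L-glutamine. Cells were exposed to compound for 48 h and then counted on a Neubauer hemocytometer. IC50 is the concentration giving 50% growth inhibition, taken as the mean of at least three independent determinations (SD < 10%).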

[2] = (§1) Inhibition of porcine tubulin polymerization after 45 mins by turbidometric method; design: species or system Sus scrofa
[3] = test system: IMR-90; experiment: Antiproliferative activity against human IMR90 cells after 72 hrs by SRB assay; type: functional; settings: IMR-90, 72 h
How it was run: (§2)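 Cell panel screen (93 tumour lines listed in text; 94 in the table), run to the DTP NCI sulforhodamine B protocol. Concentrations from 0.0001 to 10 µM. GI50 is the molar concentration giving 50% growth inhibition relative to the initial seeding number, taken from log-transformed data. zScore is reported per cell line.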

[4] = test system: HT-29; experiment: Antiproliferative activity against human HT-29 cells after 72 hrs by SRB assay; type: functional; settings: HT-29, 72 h; how it was run: as §2
[5] = test system: K562; experiment: Cell cycle arrest in human K562 cells assessed as accumulation at G2/M phase up to 30 nM after 24 hrs by propidium iodide staining-based flow cytometry
[6] = test system: SK-LMS-1; experiment: Antiproliferative activity against human SKLMS1 cells after 72 hrs by SRB assay; type: functional; settings: SK-LMS-1, 72 h; how it was run: as §2
[7] = test system: COLO-678; experiment: Antiproliferative activity against human COLO-678 cells after 72 hrs by SRB assay; type: functional; settings: COLO-678, 72 h; how it was run: as §2
[8] = test system: RD; experiment: Antiproliferative activity against human RD cells after 72 hrs by SRB assay; type: functional; how it was run: as §2
[9] = test system: PBMC; experiment: Cytotoxicity against human PBMC after 72 hrs by SRB assay; type: cell-based
How it was run: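 Resting, non-proliferating peripheral blood mononuclear cells were included in the panel and quantified by sulforhodamine B staining.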

[10] = test system: JAR; experiment: Antiproliferative activity against human JAR cells after 72 hrs by SRB assay; type: functional; how it was run: as §2
[11] = test system: NCI-H82; experiment: Antiproliferative activity against human NCI-H82 cells after 72 hrs by SRB assay; type: functional; settings: NCI-H82, 72 h; how it was run: as §2
[12] = test system: PANC-1; experiment: Antiproliferative activity against human PANC1 cells after 72 hrs by SRB assay; type: functional; settings: PANC-1, 72 h; how it was run: as §2
[13] = test system: NCI-H292; experiment: Antiproliferative activity against human NCI-H292 cells after 72 hrs by SRB assay; type: functional; settings: NCI-H292, 72 h; how it was run: as §2
[14] = species: Sus scrofa; experiment: as §1
[15] = test system: Panc1005; experiment: Antiproliferative activity against human Panc 10.05 cells after 72 hrs by SRB assay; type: functional; settings: Panc1005, 72 h; how it was run: as §2
[16] = test system: JIMT-1; experiment: Antiproliferative activity against human JIMT1 cells after 72 hrs by SRB assay; type: functional; settings: JIMT-1, 72 h; how it was run: as §2
[17] = test system: SK-BR-3; experiment: Antiproliferative activity against human SK-BR-3 cells after 72 hrs by SRB assay; type: functional; settings: SK-BR-3, 72 h; how it was run: as §2
[18] = test system: SK-N-AS; experiment: Antiproliferative activity against human SK-N-AS cells after 72 hrs by SRB assay; type: functional; how it was run: as §2
[19] = test system: MG-63; experiment: Antiproliferative activity against human MG63 cells after 72 hrs by SRB assay; type: functional; settings: MG-63, 72 h; how it was run: as §2
[20] = test system: Caco-2; experiment: Antiproliferative activity against human Caco2 cells after 72 hrs by SRB assay; type: functional; settings: Caco-2, 72 h; how it was run: as §2
[21] = Antiproliferative activity against human CLS439 cells after 72 hrs by SRB assay; type: functional; settings: CLS439, 72 h; how it was run: as §2
[22] = target: Tubulin beta-5 chain (Homo sapiens) (UniProt P07437); experiment: Competitive binding affinity to beta-tubulin in human K562 cells assessed as disappearance of EBI-protein adducts at 20 to 40 uM preincubated for 2 hrs followed by EBI addition measured after 1.5 hrs by Western blot analysis; type: cell-based
Sequence of Tubulin beta-5 chain (Homo sapiens) (P07437 whole entry): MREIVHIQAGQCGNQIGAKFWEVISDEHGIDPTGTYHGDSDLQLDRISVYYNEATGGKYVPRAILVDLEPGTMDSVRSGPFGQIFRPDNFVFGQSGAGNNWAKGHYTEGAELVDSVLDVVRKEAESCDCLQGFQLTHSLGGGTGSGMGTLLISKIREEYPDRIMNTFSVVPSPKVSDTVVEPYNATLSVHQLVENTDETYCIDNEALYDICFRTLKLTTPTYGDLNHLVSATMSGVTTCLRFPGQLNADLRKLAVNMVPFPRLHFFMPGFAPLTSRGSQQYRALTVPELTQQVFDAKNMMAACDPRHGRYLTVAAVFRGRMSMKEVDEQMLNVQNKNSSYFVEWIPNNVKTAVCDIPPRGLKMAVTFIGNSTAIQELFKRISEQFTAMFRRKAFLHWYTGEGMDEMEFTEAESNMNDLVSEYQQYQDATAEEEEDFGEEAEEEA

IC50 [1] [nM]	IC50 [2] [nM]	SMILES	further results
9000	> 10000	COc1ccccc1N1CCN(CC(=O)N2c3ccccc3Oc3ccccc32)CC1	–
20	640	COc1ccccc1N1CCN(C(=O)N2c3ccccc3Oc3ccccc32)CC1	–
840	10700	COc1ccccc1N1CCN(C(=O)N2c3ccccc3CCc3ccccc32)CC1	–
30	920	COc1cccc(N2CCN(C(=O)N3c4ccccc4Sc4ccc(Cl)cc43)CC2)c1	–
20	550	COc1cccc(N2CCN(C(=O)N3c4ccccc4Sc4ccccc43)CC2)c1	–
450	2830	COc1ccccc1N1CCN(C(=O)N2c3ccccc3C=Cc3ccccc32)CC1	–
3700	–	COc1ccc(N2CCN(C(=O)N3c4ccccc4Sc4ccccc43)CC2)cc1	–
390	–	N#Cc1ccc(N2CCN(C(=O)N3c4ccccc4Sc4ccccc43)CC2)cc1	–
30	320	COc1ccccc1N1CCN(C(=O)N2c3ccccc3Oc3cc(C#N)ccc32)CC1	–
1900	> 10000	COc1ccc(N2CCN(C(=O)N3c4ccccc4Sc4ccc(Cl)cc43)CC2)cc1	–
90	510	COc1ccccc1N1CCN(C(=O)N2c3ccccc3Sc3ccc(Cl)cc32)CC1	–
30	620	COc1ccccc1N1CCN(C(=O)N2c3ccccc3Oc3ccc(Cl)cc32)CC1	–
> 10000	> 10000	COc1ccccc1N1CCN(C(=O)Nc2ccccc2Oc2ccccc2)CC1	–
20	600	COc1ccccc1N1CCN(C(=O)N2c3ccccc3Sc3ccccc32)CC1	Activity [22]: Active
130	810	O=C(N1CCN(c2ccccc2)CC1)N1c2ccccc2Sc2ccccc21	–

Second part, the compound before the results:

SMILES	IC50 [1] [nM]	IC50 [2] [nM]	further results
COc1ccc(NC(=O)N2c3ccccc3Oc3ccccc32)cc1	> 80000	> 10000	–
COc1cccc(N2CCN(CC(=O)N3c4ccccc4Oc4ccccc43)CC2)c1	5000	> 10000	–
COc1cccc(N2CCN(C(=O)N3c4ccccc4Oc4ccc(Cl)cc43)CC2)c1	30	800	–
COc1cccc(N2CCN(C(=O)N3c4ccccc4Oc4ccccc43)CC2)c1	20	690	–
COc1ccc(N2CCN(C(=O)N3c4ccccc4Oc4cc(C#N)ccc43)CC2)cc1	3700	3380	–
COc1ccc(N2CCN(C(=O)Nc3ccccc3Oc3ccccc3)CC2)cc1	> 10000	> 10000	–
COc1ccccc1N1CCN(C(=O)N2c3cc(Cl)ccc3Oc3ccc(Cl)cc32)CC1	130	1190	–
N#Cc1ccc(N2CCN(C(=O)N3c4ccccc4Oc4ccccc43)CC2)cc1	> 20000	> 10000	–
O=C(N1CCN(c2ccc([N+](=O)[O-])cc2)CC1)N1c2ccccc2Oc2ccccc21	> 70000	> 10000	–
COc1ccc(N2CCN(C(=O)N3c4ccccc4Oc4ccccc43)CC2)cc1	3130	14300	–
COc1cccc(N2CCN(C(=O)N3c4ccccc4Oc4cc(C#N)ccc43)CC2)c1	7	360	GI50 [3]: 1.6 nM; GI50 [4]: 6.4 nM; Activity [5]: Active; GI50 [6]: 5.9 nM; GI50 [7]: 7.5 nM; GI50 [8]: 1.7 nM; Activity [9]: Non-Toxic; GI50 [10]: 1.7 nM; GI50 [11]: 1.6 nM; GI50 [12]: 6.5 nM; GI50 [13]: 6.7 nM; inhibition [14]: Dose-dependent effect; GI50 [15]: 1.7 nM; GI50 [16]: 5.9 nM; GI50 [17]: 1.5 nM; GI50 [18]: 1.4 nM; GI50 [19]: 1.5 nM; GI50 [20]: 7.9 nM; GI50 [21]: 7.8 nM
COc1cccc(N2CCN(C(=O)N(c3ccccc3)c3ccccc3)CC2)c1	18000	> 10000	–
O=C(N1CCN(c2ccc(Cl)cc2)CC1)N1c2ccccc2Oc2ccccc21	630	830	–
COc1cccc(N2CCN(C(=O)N3c4cc(Cl)ccc4Oc4ccc(Cl)cc43)CC2)c1	180	900	–
Cc1ccc(N2CCN(C(=O)N3c4ccccc4Oc4ccccc43)CC2)cc1	1390	–	–
O=C(N1CCN(c2ccccc2)CC1)N1c2ccccc2Oc2ccccc21	30	1380	–
COc1cccc(CNC(=O)N2c3ccccc3Oc3ccccc32)c1	6000	8530	–
c1ccc2c(c1)Nc1ccccc1O2 [PHENOXAZINE]	16800	–	–
O=C(N1CCN(c2ccc(C(F)(F)F)cc2)CC1)N1c2ccccc2Oc2ccccc21	> 60000	> 10000	–
COc1ccc(CNC(=O)N2c3ccccc3Oc3ccccc32)cc1	19000	9000	–
COc1cccc(N2CCN(C(=O)N3c4ccccc4C=Cc4ccccc43)CC2)c1	940	3560	–
CC[C@]1(O)C[C@H]2CN(CCc3c([nH]c4ccccc34)[C@@](C(=O)OC)(c3cc4c(cc3OC)N(C)[C@H]3[C@@](O)(C(=O)OC)[C@H](OC(C)=O)[C@]5(CC)C=CCN6CC[C@]43[C@@H]65)C2)C1	1	–	–
COc1cccc(N2CCN(C(=O)Nc3ccccc3Oc3ccccc3)CC2)c1	> 10000	> 10000	–
